The list is not random: actives were taken first. Their share in the collection is about 3.8%.
KCNK3 inh: human KCNK3 channel inhibitors, primary screen, CHO cells, FluxOR thallium flux, B-score; FluxOR fluorescence; stronger effect = lower value; 340,000 tested, 0.84% active; AID 602410, 2012; B-score at 10 µM;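 active = B-score under library mean minus 4 SD, starting fluorescence ratio at most library mean plus 5 SD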;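 also: more negative B-score means stronger inhibition of thallium flux through KCNK3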
Target sequence (O14649 whole entry, looked up): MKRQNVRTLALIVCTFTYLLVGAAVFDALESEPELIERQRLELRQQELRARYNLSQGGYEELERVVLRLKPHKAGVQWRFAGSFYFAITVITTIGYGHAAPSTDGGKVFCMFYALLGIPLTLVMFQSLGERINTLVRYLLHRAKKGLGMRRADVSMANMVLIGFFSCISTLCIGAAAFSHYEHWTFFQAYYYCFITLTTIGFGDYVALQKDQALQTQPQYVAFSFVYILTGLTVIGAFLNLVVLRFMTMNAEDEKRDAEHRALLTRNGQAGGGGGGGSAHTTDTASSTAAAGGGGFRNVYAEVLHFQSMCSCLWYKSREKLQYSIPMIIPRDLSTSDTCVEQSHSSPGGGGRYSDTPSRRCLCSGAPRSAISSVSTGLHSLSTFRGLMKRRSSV
KCNK9 block: KCNK9 potassium channel inhibitors, primary screen, HEK293 cells, thallium flux. FluxOR thallium flux fluorescence; stronger effect = lower value. B-score at 10 µM. 310,000 tested, 1.2% active. AID 488922, 2010;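 active = ratio B-score over 3 SD below the library mean, with starting fluorescence within 5 SD of its mean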;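 also: negative B-score means less thallium flux so channel inhibition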
Target sequence (Q9NPC2 whole entry, looked up): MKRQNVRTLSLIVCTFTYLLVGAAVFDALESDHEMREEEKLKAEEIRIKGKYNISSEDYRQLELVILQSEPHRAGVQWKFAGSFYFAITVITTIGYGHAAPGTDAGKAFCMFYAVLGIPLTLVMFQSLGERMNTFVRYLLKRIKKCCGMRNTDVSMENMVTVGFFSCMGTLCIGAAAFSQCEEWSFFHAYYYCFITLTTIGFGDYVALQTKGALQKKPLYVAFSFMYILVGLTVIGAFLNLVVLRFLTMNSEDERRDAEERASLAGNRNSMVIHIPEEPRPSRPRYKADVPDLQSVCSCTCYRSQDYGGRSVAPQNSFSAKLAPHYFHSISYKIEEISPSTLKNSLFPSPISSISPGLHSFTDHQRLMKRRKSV
KCNQ1 inh: inhibitors of human KCNQ1 channel, primary screen, cell-based, thallium flux, high-throughput; Potassium voltage-gated channel subfamily KQT member 1 (Homo sapiens), P51787; CHO-K1 KCNQ1, FluxOR thallium flux fluorescence; stronger effect = higher value; B-score at 10 µM; 310,000 tested, 1.3% active; AID 2642, 2010;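 active = compounds whose thallium flux B-score, printed positive for inhibition, exceeds three library SD while starting fluorescence stays within three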;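 also: channel opened by potassium depolarization with thallium stimulus after 20 min compound exposure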
Kir21 inh: inhibitors of mouse Kir2.1 inward-rectifier potassium channel | Inward rectifier potassium channel 2 (Mus musculus), P35561 | HEK293-Kir2.1, FluxOR thallium flux fluorescence; stronger effect = lower value | B-score at 10 µM | 310,000 tested, 0.85% active;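 active = fluorescence ratio B-score at or below minus 3 SD of library scores, with starting-brightness B-score within 2 SD, cut at about -4.2 in these data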;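 also: channel flux triggered by added potassium and thallium sulfate stimulus; B-score of peak minus minimum fluorescence over baseline after thallium stimulus; more negative B-score means stronger Kir2.1 block with less thallium influx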
KCNQ1 act: potentiators or activators of KCNQ1 channel, primary screen, cell-based, thallium flux, high-throughput; 310,000 tested, 0.35% active; AID 2648, 2010; CHO-K1 KCNQ1, thallium flux FluxOR fluorescence; stronger effect = higher value; B-score at 10 µM; Potassium voltage-gated channel subfamily KQT member 1 (Homo sapiens), P51787;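 active = fluorescence ratio B-score, a plate-corrected score, at least three library SD, with initial intensity B-score within 5 SD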
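assay system = KCNQ1-transfected CHO-K1 cells | medium = assay buffer with matched DMSO | probe or stimulus = depolarizing K+/Tl+ stimulus, K2SO4 and Tl2SO4 each 12.5 mM in 5x stock | dosing = single dose | incubation = dye 90 min, compound 20 min, room temperature | detection = kinetic FluxOR fluorescence, 10 s baseline plus 110 s post-stimulus | evaluation = ratio B score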
hERG protect: hERG rescue from dofetilide block, primary screen, cell-based, CHO-hERG, FluxOR thallium flux, dofetilide IC70 | Voltage-gated inwardly rectifying potassium channel KCNH2 (Homo sapiens), Q12809 | dofetilide IC70 present | activation (rescue from dofetilide block), less the hit threshold, % at 10 µM | 310,000 tested, 0.51% active | AID 1511, 2009;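 active = activation above the mean of controls blocked by dofetilide plus 5 SD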;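 also: thallium influx through hERG after potassium depolarization seen as dye fluorescence rise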
KCNK3 confirm: retest of human KCNK3 channel inhibitors, confirmation, CHO cells, FluxOR thallium flux, triplicate. AID 651638, 2012. FluxOR fluorescence; 0% buffer, 100% carvedilol maximal block. ratio percent of control, % at 10 µM. shares compounds with KCNK3 inh. 2,400 tested, 99% active;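 active = ratio percent of control, averaged over triplicates, above buffer control mean plus 5 SD, cut at about 64% in these data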;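 also: ratio is the fluorescence rise from min to max over baseline after thallium stimulus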
KCNK3 uninduced: thallium flux inhibition in non-induced cells, primary screen, counter-screen for KCNK3 inhibitor project, cell-based, non-induced KCNK3 line, FluxOR thallium, triplicate; thallium flux ratio (lower = more inhibition) at 10 µM; 2,400 tested, 40% active; non-induced KCNK3 parental cells; stronger effect = lower value; AID 651747, 2012; shares compounds with KCNK3 inh;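 active = thallium flux ratio, averaged over three wells, more than 5 SD below the buffer control mean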;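 also: host cells are CHO cells without KCNK3 induction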
Large screens that a line does not name were inactive (follow-up assays come after a bar, where shown).

COC(=O)c1c(NC(=O)CSc2nnnn2-c2ccccc2)sc2c1CCCC2	KCNK3 inh -9.42 | KCNK3 confirm 95.7 | KCNK3 uninduced inactive
C=CCn1c(NC(C)c2cc(Cl)ccc2O)nc2ccccc21 (stereo not given)	KCNK3 inh -12, KCNK9 block -6.6 | KCNK3 confirm 122 | KCNK3 uninduced 0.14
CCCn1nc(C(=O)N(C)CC(=O)Nc2ccc(OCC)c(OCC)c2)c2ccccc2c1=O	none (no result: KCNK9 block, KCNQ1 inh, Kir21 inh, KCNQ1 act, hERG protect)
CC(=O)c1cc(C(=O)Nc2ccc3ccccc3c2)c(C)o1	KCNK3 inh -11 | KCNK3 confirm 53 | KCNK3 uninduced inactive
CCOC(=O)c1sc(NC(=O)CSc2nnc(-c3ccco3)n2CC)c(C(=O)OCC)c1C	KCNK3 inh -12 | KCNK3 confirm 98 | KCNK3 uninduced inactive
CCCNC(=O)c1onc(CSc2nc3ccccc3[nH]2)c1C(=O)NCCC	none
CN(Cc1cnn(C)c1)Cc1nc(Cc2ccccc2Cl)no1	none
O=C(O)c1ccc(N/N=C/C=C/c2ccc([N+](=O)[O-])o2)cc1	none
COc1ccc(C2=NS(=O)(=O)N(C)C(C(=O)Nc3cc(C)ccc3O)=C2)cc1OC	KCNK3 inh -9.2, KCNQ1 inh 9 | KCNK3 confirm 95 | KCNK3 uninduced inactive
CCOC(=O)c1c(CSCc2ccccc2)oc2ccc(O)c(CN(C)C)c12	KCNK3 inh -9.28 | KCNK3 confirm 122.7 | KCNK3 uninduced inactive
CCCN(CCC)S(=O)(=O)c1ccc(C(=O)NCc2ccco2)cc1	none
CCN(CC)CCCN=Cc1c(O)n(Cc2ccccc2)c(=O)c2ccccc12	none
Cc1ccc(C(=O)NCC(=O)NCCSc2ccc(Br)cc2)cc1	none
COc1cccc(C(=O)NC(=S)Nc2ccc(Cl)cc2C(=O)O)c1	none
O=C(Nc1ccc(F)cc1)c1ccc2snnc2c1	none
Cc1cccc(C)c1NC(=O)CNC(=O)CCNC(=O)c1ccco1	none (no result: KCNK9 block, KCNQ1 inh, Kir21 inh, KCNQ1 act, hERG protect)
Cc1cc(C)c(OCC(=O)Nc2ccccc2N2CCCCC2)c(C)c1	none
O=C1c2cccc3cccc(c23)C(=O)N1CCc1ccccc1	KCNK3 inh -9.6 | KCNK3 confirm 117.7 | KCNK3 uninduced inactive
CCc1cccc(NC(=O)c2cccc3c2C(=O)N(C2CCCCC2)C3)c1	KCNK3 inh -8.7 | KCNK3 confirm 78 | KCNK3 uninduced inactive
CC1CCCC(C)N1S(=O)(=O)c1ccc(NC(=O)c2ccccc2C(=O)N2CCOCC2)cc1 (stereo not given)	KCNK3 inh -11.7 | KCNK3 confirm 91.0 | KCNK3 uninduced inactive
COc1ccc(C(=O)OCCOc2ccccc2C(C)=O)c(O)c1	KCNK3 inh -9.77 | KCNK3 confirm 119.3 | KCNK3 uninduced 0.137
CC(C)N(Cc1ccccc1)C(=S)NC1CCCCC1	KCNK3 inh -8.86, Kir21 inh -5.42 | KCNK3 confirm 111.3 | KCNK3 uninduced inactive
COc1ccc(NC(=O)N2CCCc3cc(C)ccc32)c(OC)c1	none
COc1ccc(C(=O)NC(=S)N(C)Cc2ccccc2)cc1Br	none
S=C(NNC(=S)Nc1ccccc1)Nc1ccccc1	none
CC(NC(=O)Nc1ccccc1F)C(C)(C)C (stereo not given)	none
CCOC(=O)C1C(=O)C(=O)N(C(C)C)C1C(=O)OCC (stereo not given)	none (no result: KCNK9 block, KCNQ1 inh, Kir21 inh, KCNQ1 act, hERG protect)
Cc1c(C(=O)N(C)Cc2ccccc2)oc2c(Cl)cccc12	KCNK3 inh -11 | KCNK3 confirm 110 | KCNK3 uninduced inactive
CCOc1ccccc1CNC(c1ccccc1)c1ccccc1	KCNK3 inh -10.3 | KCNK3 confirm 67.0 | KCNK3 uninduced 0.157
CCOc1ccccc1/C=N/N1CCN(Cc2ccccc2)CC1	KCNK3 inh -11.1 | KCNK3 confirm 83.3 | KCNK3 uninduced inactive
O=C(Cc1ccc(F)cc1)Nc1nc(-c2ccc(F)c(F)c2)cs1	KCNK3 inh -11 | KCNK3 confirm 130 | KCNK3 uninduced inactive
CCCn1c(SC(C)C(=O)N2CCOCC2)nc2ccc(Br)cc2c1=O (stereo not given)	none
O=C(NCc1ccccc1)c1ccc(N2CCC3(CC2)CC(c2ccc(Cl)cc2)=NO3)c([N+](=O)[O-])c1	none
CCC1CCCCN1CCCNC(=O)Cn1ncn2nc(-c3ccc(OC)cc3)cc2c1=O (stereo not given)	none
c1ccc(Oc2cccc(OCCCCSc3ncccn3)c2)cc1	KCNK3 inh -11 | KCNK3 confirm 89 | KCNK3 uninduced 0.15
CCOC(=O)c1cc(C#N)c(SCC(=O)c2cc(C#N)c(SC)nc2C)[nH]c1=O	KCNK3 inh -10 | KCNK3 confirm 122 | KCNK3 uninduced 0.13
COc1cc2c(cc1NC(=O)c1ccc(C(C)(C)C)cc1)CCCC2	KCNK3 inh -10 | KCNK3 confirm 105 | KCNK3 uninduced inactive
COCCOCCn1c(/C=C/c2ccccc2)nc2ccccc21	KCNK3 inh -9.23 | KCNK3 confirm 93.0 | KCNK3 uninduced inactive
CCCN1C(=O)c2cc(C(=O)NC3CCCCCC3)ccc2C1O (stereo not given)	KCNK3 inh -18 | KCNK3 confirm 82 | KCNK3 uninduced inactive
CC(/C=N\NC(=O)Cn1c(C)nc2ccccc21)=C\c1ccccc1	none
COc1cc(/C=C(\C#N)c2nc3ccccc3o2)ccc1O	none
